Source: ChEMBL document CHEMBL3797125, “Discovery of GluN2A-Selective NMDA Receptor Positive Allosteric Modulators (PAMs): Tuning Deactivation Kinetics via Structure-Based Design” (J Med Chem, 2016)

Experiments:
[1] = target: T1, Glutamate receptor 2 (Homo sapiens, UniProt P42262); assay: Positive allosteric modulation of human GluA2 AMPAR flip isomer expressed in Dox-inducible cells at 125 uM measured every 5 mins by BD calcium indicator dye based-fluorescence analysis in presence of glutamate; format: cell-based
[2] = target: T2, Glutamate NMDA receptor; GRIN1/GRIN2A (Homo sapiens, UniProt Q05586+Q12879); assay: Positive allosteric modulation of GluN1/GluN2A NMDAR (unknown origin) expressed in Dox-inducible cells measured every 5 mins by BD calcium indicator dye based-fluorescence analysis in presence of glutamate/glycine; format: cell-based
Procedure, shortened: (§1)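 GluN2A-containing NMDAR cell line, harvested, seeded, doxycycline 2 µg/mL overnight with 500 µM ketamine for protection, then washed and loaded with calcium dye for 50 min. Compound added at 2x concentration in 2x EC30 Glu (EC30 set daily from Glu dose-response); saturating Gly throughout; fluorescence recorded over 5 min.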

[3] = target: T2, Glutamate NMDA receptor; GRIN1/GRIN2A; assay: Positive allosteric modulation of GluN1/GluN2A NMDAR (unknown origin) expressed in Dox-inducible cells at 125 uM measured every 5 mins by BD calcium indicator dye based-fluorescence analysis in presence of glutamate/glycine; format: cell-based; procedure, shortened: as §1
[4] = target: T1, Glutamate receptor 2; assay: Positive allosteric modulation of human GluA2 AMPAR flop isomer expressed in Dox-inducible cells at 125 uM measured every 5 mins by BD calcium indicator dye based-fluorescence analysis in presence of glutamate; format: cell-based
[5] = system: human MDR1 (P-gp); assay: Efflux ratio of permeability from basolateral to apical over apical to basolateral side in MDCK cells expressing human MDR1; format: ADME, cell-based, Canis lupus familiaris; settings: dog
[6] = target: T1, Glutamate receptor 2; assay: Positive allosteric modulation of human GluA2 AMPAR flop isomer expressed in Dox-inducible cells measured every 5 mins by BD calcium indicator dye based-fluorescence analysis in presence of glutamate; format: cell-based
[7] = target: T1, Glutamate receptor 2; assay: Positive allosteric modulation of human GluA2 AMPAR flip isomer expressed in Dox-inducible cells measured every 5 mins by BD calcium indicator dye based-fluorescence analysis in presence of glutamate; format: cell-based

T1 sequence (P42262 whole entry): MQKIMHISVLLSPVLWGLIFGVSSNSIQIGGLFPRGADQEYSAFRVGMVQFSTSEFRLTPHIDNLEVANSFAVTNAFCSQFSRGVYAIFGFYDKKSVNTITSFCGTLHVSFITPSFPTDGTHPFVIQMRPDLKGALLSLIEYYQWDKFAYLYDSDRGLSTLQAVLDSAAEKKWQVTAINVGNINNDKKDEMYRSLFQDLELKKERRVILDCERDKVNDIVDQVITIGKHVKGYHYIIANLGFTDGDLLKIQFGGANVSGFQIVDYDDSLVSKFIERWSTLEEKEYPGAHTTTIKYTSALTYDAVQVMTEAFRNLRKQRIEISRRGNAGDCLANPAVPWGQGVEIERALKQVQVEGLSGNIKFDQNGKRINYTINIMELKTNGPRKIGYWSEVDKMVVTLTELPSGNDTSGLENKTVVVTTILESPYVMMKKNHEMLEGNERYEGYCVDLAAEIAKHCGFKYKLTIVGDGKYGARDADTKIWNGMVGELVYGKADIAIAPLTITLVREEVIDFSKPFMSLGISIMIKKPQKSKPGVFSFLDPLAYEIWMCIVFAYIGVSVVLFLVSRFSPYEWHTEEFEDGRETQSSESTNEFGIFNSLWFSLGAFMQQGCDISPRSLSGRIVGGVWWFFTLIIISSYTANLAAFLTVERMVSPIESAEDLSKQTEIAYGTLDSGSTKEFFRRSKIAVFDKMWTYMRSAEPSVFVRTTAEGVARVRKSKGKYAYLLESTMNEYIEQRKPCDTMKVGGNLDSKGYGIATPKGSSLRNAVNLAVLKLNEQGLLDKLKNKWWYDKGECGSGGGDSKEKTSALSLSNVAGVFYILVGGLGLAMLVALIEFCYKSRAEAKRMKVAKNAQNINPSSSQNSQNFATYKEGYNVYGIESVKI

%max [1]	EC50 [2]	%max [3]	%max [4]	efflux ratio [5]	EC50 [6]	EC50 [7]	Structure (SMILES)
39%	649 nM	153%	83%	1.1	1900 nM	66300 nM	CCN(Cc1cc(=O)n2c(CO)c(C)sc2n1)c1ccc(F)cc1
15%	685 nM	129%	1%	1.3	–	34400 nM	CCN(Cc1cc(=O)n2c(C(C)C)c(C)sc2n1)c1ccc(F)cc1
10%	62200 nM	71%	8%	25	53700 nM	32900 nM	CCNC(=O)c1c(C)sc2nc(Cc3cccc(C#N)c3)cc(=O)n12
54%	536 nM	147%	60%	2.2	6400 nM	–	CCNC(=O)c1c(C)sc2nc(Cn3nc(C(F)(F)F)cc3C3CC3)cc(=O)n12
1%	12900 nM	94%	0%	22	–	–	CCNC(=O)c1c(C)sc2nc(Cc3cc(C#N)ccc3Cl)cc(=O)n12
72%	159 nM	168%	75%	0.9	572 nM	10500 nM	CCN(Cc1cc(=O)n2c(CCO)c(C)sc2n1)c1ccc(F)cc1
7%	382 nM	122%	6%	0.8	2300 nM	5400 nM	Cc1sc2nc(COc3ccc(F)cc3)cc(=O)n2c1[C@@H]1C[C@H]1CO
56%	137 nM	148%	16%	1.2	972 nM	–	CCN(Cc1cc(=O)n2c(-c3cncnc3)c(C)sc2n1)c1ccc(F)cc1
37%	183 nM	154%	30%	0.6	5500 nM	32300 nM	CCN(Cc1cc(=O)n2c(C(C)O)c(C)sc2n1)c1ccc(F)cc1 (racemic)
38%	2600 nM	122%	20%	–	8600 nM	35900 nM	CCN(Cc1cc(=O)n2c(C3CCC3)c(C)sc2n1)c1ccc(F)cc1
2%	434 nM	159%	2%	8.6	–	–	CCNC(=O)c1c(C)sc2nc(CN(C)c3ccc(F)cc3)cc(=O)n12
8%	4900 nM	128%	19%	33	–	–	CCNC(=O)c1c(C)sc2nc(Cn3nc(C(F)(F)F)cc3C)cc(=O)n12
18%	131 nM	185%	38%	9.8	–	–	CCN(Cc1cc(=O)n2c(C(=O)NC)c(C)sc2n1)c1ccc(F)cc1
37%	183 nM	169%	45%	1	1500 nM	33200 nM	CCN(Cc1cc(=O)n2c(CCCO)c(C)sc2n1)c1ccc(F)cc1
13%	129 nM	181%	60%	0.9	10700 nM	66600 nM	CCN(Cc1cc(=O)n2c(C#N)c(C)sc2n1)c1ccc(F)cc1
2%	17500 nM	102%	2%	44	–	–	CCNC(=O)c1c(C)sc2nc(Cc3cc(C#N)ccc3C3CC3)cc(=O)n12
4%	3100 nM	75%	8%	2.2	–	–	CCNC(=O)c1c(C)sc2nc(C(C)c3cccc(C(F)(F)F)c3F)cc(=O)n12 (racemic)
3%	57100 nM	60%	10%	3.7	–	–	CCNC(=O)c1c(C)sc2nc(Cn3nc(C(F)(F)F)cc3OCC(C)C)cc(=O)n12
91%	29.5 nM	151%	93%	5.3	73 nM	702 nM	Cc1sc2nc(Cn3nc(C(F)(F)F)cc3Cl)cc(=O)n2c1[C@@H]1C[C@H]1C#N

%max [1]	EC50 [2]	%max [3]	%max [4]	efflux ratio [5]	EC50 [6]	EC50 [7]	Structure (SMILES)
85%	17.7 nM	147%	52%	1.3	48 nM	150 nM	Cc1sc2nc(Cn3nc(C(F)(F)F)cc3Cl)cc(=O)n2c1[C@@H]1C[C@H]1CO
95%	312 nM	150%	93%	1	245 nM	252 nM	CCN(Cc1cc(=O)n2cc(C)sc2n1)c1ccc(F)cc1
38%	900 nM	160%	23%	3.6	1100 nM	32600 nM	Cc1sc2nc(Cc3cccc(C#N)c3F)cc(=O)n2c1C1CC1CO (racemic)
84%	24.4 nM	184%	64%	1.2	204 nM	870 nM	CCN(Cc1cc(=O)n2c([C@@H]3C[C@H]3CO)c(C)sc2n1)c1ccc(F)cc1
5%	132 nM	171%	32%	12.6	48700 nM	–	CCCN(Cc1cc(=O)n2c(C(=O)NCC)c(C)sc2n1)c1ccc(F)cc1
9%	1200 nM	94%	20%	1.8	29400 nM	28300 nM	CCNC(=O)c1c(C)sc2nc(Cc3cccc(C(F)(F)F)c3F)cc(=O)n12
18%	1900 nM	113%	21%	20	66200 nM	–	CCNC(=O)c1c(C)sc2nc(Cc3cccc(C(F)(F)F)c3)cc(=O)n12
32%	414 nM	144%	43%	57	9100 nM	–	CCNC(=O)c1c(C)sc2nc(Cn3nc(C(F)(F)F)cc3OCC)cc(=O)n12
2%	17000 nM	99%	1%	21.5	–	–	CCNC(=O)c1c(C)sc2nc(Cn3ccc(C(F)(F)F)n3)cc(=O)n12
35%	394 nM	168%	31%	0.8	9800 nM	34000 nM	CCN(Cc1cc(=O)n2c(C3CC3)c(C)sc2n1)c1ccc(F)cc1
66%	73 nM	144%	41%	1	2500 nM	36100 nM	O=c1cc(Cn2nc(C(F)(F)F)cc2Cl)nc2sc(C(F)(F)F)c([C@@H]3C[C@H]3CO)n12
75%	168 nM	144%	11%	1.2	4500 nM	33800 nM	CCN(Cc1cc(=O)n2c(-c3cccnc3)c(C)sc2n1)c1ccc(F)cc1
8%	7000 nM	123%	19%	5.8	–	–	CCNC(=O)c1c(C)sc2nc(CNc3ccc(F)cc3)cc(=O)n12
57%	454 nM	117%	27%	0.51	359 nM	1700 nM	Cc1sc2nc(Cc3cccc(C(F)(F)F)c3F)cc(=O)n2c1C1CC1CO (racemic)
3%	9100 nM	102%	3%	3.1	–	–	CCNC(=O)c1c(C)sc2nc(Cc3cccc(C#N)c3F)cc(=O)n12
6%	1700 nM	170%	13%	22	–	–	CCNC(=O)c1c(C)sc2nc(CN(CC)c3ccc(F)cn3)cc(=O)n12
11%	2200 nM	69%	8%	0.9	60200 nM	75800 nM	CCN(Cc1cc(=O)n2c(N3CCOCC3)c(C)sc2n1)c1ccc(F)cc1
65%	63 nM	157%	5%	1	2400 nM	12400 nM	CCN(Cc1cc(=O)n2c(C(C)(C)O)c(C)sc2n1)c1ccc(F)cc1
